This is an account of results in publication PMC3755449 (Nature communications, 2013).

By IC50 is commonly meant the midpoint of a concentration-inhibition curve.

The test system of assay [1] is P. falciparum clone FVO merozoites invading RBCs. The assay is described as follows: Invasion assay using purified invasive merozoites. To be noted: 25 and 50 μM. It counts as cell-based, Plasmodium falciparum. In outline: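 Merozoites come from an FVO line selected for prolonged free-merozoite survival. Synchronized schizonts are gradient-purified, ruptured 3 hr at 37°C, and merozoites are filtered twice through 1.2 μm. About 5×10⁷ merozoites are gassed with 2.5×10⁷ pre-warmed RBCs and a range of compound concentrations for 3–4 hr at 37°C. Free merozoites are removed at 50 g for 7 min. Rings are counted by SYBR green/MitoTracker flow cytometry; IC50 by nonlinear regression.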

Assay [2] concerns schizont-infected RBCs (FVO clone). The assay is described as follows: Schizont rupture assay. It counts as cell-based, Plasmodium falciparum. To be noted: 30 μM.
For assay [3], the system named is AMA1 secretion onto merozoite surface. Put plainly: IFA of AMA1 secretion from micronemes. Type of assay: cell-based, Plasmodium falciparum. The conditions noted are these: non-permeabilizing IFA, 60 μM. The gist of the method: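 Schizonts rupture with or without test compound (60 μM) present beforehand. Released merozoites are probed with polyclonal anti-AMA1 antibodies by immunofluorescence under non-permeabilizing conditions to assess surface AMA1.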

The target of assay [4] is Recombinant, his-tagged AMA1 (apical membrane antigen 1), 3D7 allele (Plasmodium falciparum (3D7 allele)) (UniProt Q7KQK5). Put plainly: AlphaScreen or HTRF. On the technique in general: Alpha assays give light when donor and acceptor beads are brought close together.

Where a name gives a salt, the structure may show the parent alone.

In the case of `CN(C)CCCN1c2ccccc2C(C)(C)c2ccccc21` [NCGC00014044, Dimetacrine], the “inhibition of merozoite invasion” value in assay [1] is “inhibited merozoite invasion”. For the same molecule, the “merozoite release from schizont-infected RBCs” value in assay [2] is reported as “not affected”.

With `Clc1cccc(C(c2ccc3[nH]cnc3c2)n2ccnc2)c1` (stereo not drawn) [NCGC00181034, Liarozole hydrochloride], the “AMA1 secretion from micronemes” value in assay [3] was “not affected”. The “inhibition of merozoite invasion” value in assay [1] was “inhibited merozoite invasion”. Further, the “merozoite release from schizont-infected RBCs” value in assay [2] was “not affected”.

B1: Untagged RON2L peptide (peptide)
peptide: DITQQAKDIGAGPVASCFTTRMSPPQQICLNSVVNTALSTSTQSAMK
In the case of B1, the IC50 in assay [4] turned out to be 100 nM.
